Test [1] has as its system CAL-27. Kind of test: Potentiation of 0.316 uM cisplatin-induced cytotoxicity against human CAL27 cells assessed as decrease in cell viability by measuring combination index at 100 uM preincubated for 48 hrs followed by cisplatin treatment measured after 72 hrs by MTT assay. In kind it is functional. As to conditions: in the assay text read “at 100 nM” for “at 100 uM”. Summed up:
(§1)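 Cal27 and cisplatin-resistant Cal27CisR cells were preincubated with the HDAC inhibitor for 48 h, then given cisplatin in combination. Viability was read by MTT after 72 h. The combination index was computed by the Chou–Talalay method: CI > 1 is antagonism, CI = 1 is additive, and CI < 0.9 is synergism. Points with fraction affected below 0.20 were flagged.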

Test [2] deals with CAL-27. The experiment in a line: Potentiation of 5 uM cisplatin-induced cytotoxicity against human CAL27 cells assessed as decrease in cell viability by measuring combination index at 200 uM preincubated for 48 hrs followed by cisplatin treatment measured after 72 hrs by MTT assay. In kind it is functional. Particulars: in the assay text read “at 200 nM” for “at 200 uM”. Summed up: (§2)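 HDAC inhibitor was added 48 h before cisplatin, then cells were exposed to cisplatin for 72 h and viability was read by MTT assay. Combination index was computed by the Chou–Talalay method: CI > 1 is antagonism, CI = 1 additive, CI < 0.9 synergism. Points with fraction affected below 0.20 were flagged.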
(In general: Formazan colour is commonly taken as a measure of viable cells.)

For test [3], the system named is CAL-27. Kind of test: Potentiation of 0.5 uM cisplatin-induced cytotoxicity against human CAL27 cells assessed as decrease in cell viability by measuring combination index at 100 uM preincubated for 48 hrs followed by cisplatin treatment measured after 72 hrs by MTT assay. It is filed as functional. As to conditions: in the assay text read “at 100 nM” for “at 100 uM”. Summed up:
as §1

The target in test [4] is T1, Histone deacetylase 1/6 (Homo sapiens) (UniProt Q13547+Q9UBN7). Kind of test: Inhibition of HDAC1/HDAC6 in human Cal27CisR cells assessed as potentiation of 3.16 uM cisplatin-induced cytotoxicity by measuring combination index at 300 uM preincubated for 48 hrs followed by cisplatin treatment measured after 72 hrs by MTT assay. It is filed as cell-based. Summed up:
(§3)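 Cal27CisR cells preincubated 48 h with the HDAC inhibitor, then exposed to cisplatin for 72 h. Viability read by MTT. Combination index calculated by the Chou–Talalay method: CI > 1 antagonism, CI = 1 additive, CI < 0.9 synergism. Points with fraction affected below 0.20 are flagged. Values are the mean of three experiments.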

In test [5] the target is T1, Histone deacetylase 1/6 (Homo sapiens). Kind of test: Inhibition of HDAC1/HDAC6 in human Cal27CisR cells assessed as potentiation of 3.16 uM cisplatin-induced cytotoxicity by measuring combination index at 200 uM preincubated for 48 hrs followed by cisplatin treatment measured after 72 hrs by MTT assay. It is filed as cell-based. Summed up: as §3
Test [6] concerns CAL-27. The experiment in a line: Potentiation of 5 uM cisplatin-induced cytotoxicity against human CAL27 cells assessed as decrease in cell viability by measuring combination index at 300 uM preincubated for 48 hrs followed by cisplatin treatment measured after 72 hrs by MTT assay. It is filed as functional. Particulars: in the assay text read “at 300 nM” for “at 300 uM”. Summed up: as §2

Test [7] addresses T1, Histone deacetylase 1/6 (Homo sapiens). The experiment in a line: Inhibition of HDAC1/HDAC6 in human Cal27CisR cells assessed as potentiation of 1 uM cisplatin-induced cytotoxicity by measuring combination index at 400 nM preincubated for 48 hrs followed by cisplatin treatment measured after 72 hrs by MTT assay.
Test [8] concerns CAL-27. Kind of test: Potentiation of 2 uM cisplatin-induced cytotoxicity against human CAL27 cells assessed as decrease in cell viability by measuring combination index at 400 uM preincubated for 48 hrs followed by cisplatin treatment measured after 72 hrs by MTT assay. It is filed as functional. As to conditions: in the assay text read “at 400 nM” for “at 400 uM”. Summed up: as §2

For test [9], the system named is CAL-27. Kind of test: Potentiation of 1 uM cisplatin-induced cytotoxicity against human CAL27 cells assessed as decrease in cell viability by measuring combination index at 400 uM preincubated for 48 hrs followed by cisplatin treatment measured after 72 hrs by MTT assay. It is filed as functional. Summed up: as §2
For test [10], the system named is Cal27CisR. The experiment in a line: Induction of apoptosis in human Cal27CisR cells at 1 uM for 48 hrs by propidium iodide dye-based flow cytometry. It is filed as functional, cell-based.
Test [11] relates to CAL-27. The experiment in a line: Potentiation of 0.5 uM cisplatin-induced cytotoxicity against human CAL27 cells assessed as decrease in cell viability by measuring combination index at 200 uM preincubated for 48 hrs followed by cisplatin treatment measured after 72 hrs by MTT assay. It is filed as functional. Summed up: as §1
The target of test [12] is T1, Histone deacetylase 1/6 (Homo sapiens). The experiment in a line: Inhibition of HDAC1/HDAC6 in human Cal27CisR cells assessed as potentiation of 3.16 uM cisplatin-induced cytotoxicity by measuring combination index at 400 uM preincubated for 48 hrs followed by cisplatin treatment measured after 72 hrs by MTT assay. It is filed as cell-based. Summed up:
as §1

Test [13] has the same target. Kind of test: Inhibition of HDAC1/HDAC6 in human Cal27CisR cells assessed as potentiation of 3.16 uM cisplatin-induced cytotoxicity by measuring combination index at 100 uM preincubated for 48 hrs followed by cisplatin treatment measured after 72 hrs by MTT assay. In kind it is cell-based. Summed up: as §3
Test [14] shares this target. Kind of test: Inhibition of HDAC1/HDAC6 in human Cal27CisR cells assessed as potentiation of 5 uM cisplatin-induced cytotoxicity by measuring combination index at 300 nM preincubated for 48 hrs followed by cisplatin treatment measured after 72 hrs by MTT assay.
Test [15] shares this target. The experiment in a line: Inhibition of HDAC1/HDAC6 in human Cal27CisR cells assessed as potentiation of 20 uM cisplatin-induced cytotoxicity by measuring combination index at 300 nM preincubated for 48 hrs followed by cisplatin treatment measured after 72 hrs by MTT assay.
In test [16] the test system is CAL-27. The experiment in a line: Potentiation of 1 uM cisplatin-induced cytotoxicity against human CAL27 cells assessed as decrease in cell viability by measuring combination index at 100 uM preincubated for 48 hrs followed by cisplatin treatment measured after 72 hrs by MTT assay. It is filed as functional. As to conditions: in the assay text read “at 100 nM” for “at 100 uM”. Summed up: as §1

Test [17] deals with CAL-27. The experiment in a line: Potentiation of 1 uM cisplatin-induced cytotoxicity against human CAL27 cells assessed as decrease in cell viability by measuring combination index at 300 uM preincubated for 48 hrs followed by cisplatin treatment measured after 72 hrs by MTT assay. In kind it is functional. Summed up:
as §2

The subject of test [18] is CAL-27. The experiment in a line: Potentiation of cisplatin-induced cytotoxicity against human CAL27 cells assessed as decrease in cell viability at 0.5 uM preincubated for 48 hrs followed by cisplatin treatment measured after 72 hrs by MTT assay relative to cisplatin alone. It is filed as functional. Summed up:
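Cells were preincubated 48 h with HDAC inhibitor, then cisplatin was added over a concentration range for 72 h, with MTT read-out. Shift factor is cisplatin-alone IC50 divided by combination IC50. Data are mean ± SEM of pooled data from at least three independent experiments, each in triplicate. Significance was by t test (p < 0.05).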

Test [19] addresses T1, Histone deacetylase 1/6 (Homo sapiens). Kind of test: Inhibition of HDAC1/HDAC6 in human Cal27CisR cells assessed as potentiation of 20 uM cisplatin-induced cytotoxicity by measuring combination index at 200 nM preincubated for 48 hrs followed by cisplatin treatment measured after 72 hrs by MTT assay.

Activity calls are given as the source filed them. No cut-off for these calls is given here. A value given as a limit tells only on which side of the number the result lay.

T1 sequence (Q13547 whole entry, looked up): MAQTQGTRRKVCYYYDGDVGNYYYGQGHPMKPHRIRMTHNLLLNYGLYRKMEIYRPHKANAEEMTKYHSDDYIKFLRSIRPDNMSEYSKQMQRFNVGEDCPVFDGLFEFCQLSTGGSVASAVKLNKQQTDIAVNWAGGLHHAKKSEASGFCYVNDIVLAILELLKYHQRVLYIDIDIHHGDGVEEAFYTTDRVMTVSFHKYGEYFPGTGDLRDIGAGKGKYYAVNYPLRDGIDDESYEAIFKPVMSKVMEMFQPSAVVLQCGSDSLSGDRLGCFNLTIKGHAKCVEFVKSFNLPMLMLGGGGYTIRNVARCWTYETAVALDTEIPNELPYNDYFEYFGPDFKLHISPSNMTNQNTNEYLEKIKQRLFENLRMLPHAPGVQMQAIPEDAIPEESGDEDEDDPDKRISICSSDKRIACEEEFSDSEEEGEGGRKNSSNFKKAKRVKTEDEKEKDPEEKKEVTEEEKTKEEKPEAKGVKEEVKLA
T1 sequence (Q9UBN7 whole entry, looked up): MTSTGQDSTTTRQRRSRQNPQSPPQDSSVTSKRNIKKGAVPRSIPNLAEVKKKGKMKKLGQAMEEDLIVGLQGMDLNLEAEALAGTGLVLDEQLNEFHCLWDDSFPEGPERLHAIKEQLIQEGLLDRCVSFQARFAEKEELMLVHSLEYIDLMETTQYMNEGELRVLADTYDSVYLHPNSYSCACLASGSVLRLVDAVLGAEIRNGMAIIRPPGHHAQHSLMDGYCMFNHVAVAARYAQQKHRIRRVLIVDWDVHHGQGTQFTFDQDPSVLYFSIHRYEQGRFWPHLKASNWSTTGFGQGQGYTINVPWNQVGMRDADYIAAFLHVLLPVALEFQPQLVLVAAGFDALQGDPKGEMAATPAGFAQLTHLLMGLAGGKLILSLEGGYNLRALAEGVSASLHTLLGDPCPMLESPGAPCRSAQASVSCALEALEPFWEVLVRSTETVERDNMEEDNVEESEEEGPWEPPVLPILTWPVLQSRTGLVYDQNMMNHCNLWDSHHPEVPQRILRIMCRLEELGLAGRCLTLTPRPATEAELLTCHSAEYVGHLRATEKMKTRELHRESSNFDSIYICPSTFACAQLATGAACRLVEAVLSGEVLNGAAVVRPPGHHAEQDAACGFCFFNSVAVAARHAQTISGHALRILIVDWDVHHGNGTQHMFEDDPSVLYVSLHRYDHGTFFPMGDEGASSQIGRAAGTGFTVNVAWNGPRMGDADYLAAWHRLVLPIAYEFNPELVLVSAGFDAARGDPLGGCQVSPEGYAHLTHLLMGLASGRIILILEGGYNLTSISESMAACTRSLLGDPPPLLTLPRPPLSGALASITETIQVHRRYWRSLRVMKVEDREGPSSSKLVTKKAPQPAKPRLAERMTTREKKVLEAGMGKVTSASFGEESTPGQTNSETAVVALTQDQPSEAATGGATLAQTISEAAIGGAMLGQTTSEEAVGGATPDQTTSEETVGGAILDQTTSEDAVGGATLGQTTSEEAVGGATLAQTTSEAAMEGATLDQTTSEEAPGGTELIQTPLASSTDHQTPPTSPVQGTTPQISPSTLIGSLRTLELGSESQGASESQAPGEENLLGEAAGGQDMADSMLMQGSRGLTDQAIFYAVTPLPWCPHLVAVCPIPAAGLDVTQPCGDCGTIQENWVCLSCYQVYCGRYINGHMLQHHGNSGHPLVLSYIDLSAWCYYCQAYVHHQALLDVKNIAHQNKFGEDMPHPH

In the case of `COc1cc(NC(=O)NOCCCCCC(=O)NO)c2nccc(C)c2c1`, the CI was less than 0.2 in test [1]; 0.29 in test [2]; less than 0.2 in [3]; less than 0.2 in test [4]; less than 0.2 in test [5]; 0.25 in test [6]. Further, the CI in [7] is less than 0.2; in test [8], 0.27; in test [9] it was 0.39; in [11], less than 0.2; in test [12], less than 0.2; in [13], less than 0.2. The CI in test [14] was less than 0.2; in [15] it was 0.34; in test [16] it was less than 0.2; in [17], 0.44; in test [19] it was 0.33. Moreover, the result in [10] was inactive. Further, the “fold change (FC)” value in test [18] stood at 6.1.
As for `COc1cc(NC(=O)NOCCCCCC(=O)NO)c2nc(OC)cc(C)c2c1`, the CI was less than 0.2 in [1]; 0.22 in [2]; less than 0.2 in test [3]; 0.46 in test [4]; 0.87 in test [5]; 0.32 in [6]. Moreover, the CI in [7] is less than 0.2; in test [8], 0.38; in [9], 0.51; in test [11], 0.96; in test [12] it was 0.3; in test [13], 0.89. Also, the CI in test [14] was 0.25; in test [15], 0.17; in [16], less than 0.2; in test [17], 0.64; in test [19], 0.19. For the same molecule, the result in test [10] was inactive. Besides, in test [18], the “fold change (FC)” value is reported as 8.7.

For the origin of these results see ChEMBL document CHEMBL4014350, “Alkoxyurea-Based Histone Deacetylase Inhibitors Increase Cisplatin Potency in Chemoresistant Cancer Cell Lines” (J Med Chem, 2017).
